Results taken from ChEMBL document CHEMBL1123779, “Modifications of primaquine as antimalarials. 4. 5-Alkoxy derivatives of primaquine” (J Med Chem, 1987).

Legend:
[1] = test system: Mus musculus; experiment: Suppressive blood schizonticidal antimalarial activity evaluated in the trophozoite-induced Plasmodium berghei infection in mice (Mus musculus) at a dose 160 mg/kg given as no. of toxic deaths; format: functional
Method in brief: (§1)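 Rane Laboratory mouse test with blood-induced P. berghei infection, five mice per group. Toxic deaths are deaths occurring before the 6th day postinfection.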

[2] = test system: Plasmodium berghei; experiment: Suppressive blood schizonticidal antimalarial activity evaluated in the trophozoite-induced Plasmodium berghei infection in mice (Mus musculus) at a dose 640 mg/kg given as number of toxic deaths; format: toxicity, organism-based; parameters: dose 640 mg/kg; details: in vivo; method in brief: as §1
[3] = test system: Mus musculus; experiment: (§2) Suppressive blood schizonticidal antimalarial activity evaluated in the trophozoite-induced Plasmodium berghei infection in mice (Mus musculus) at a dose 40 mg/kg; format: functional
Method in brief: (§3)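 Run at the Rane Laboratory with blood-induced P. berghei infections in mice, five animals per group. A cure is a mouse surviving to 60 days postinfection. Deaths before day 6 are recorded separately as toxic deaths. Activity is scored from the increase in mean survival time over untreated controls, and counts as active when treated MST is more than twice control MST.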

[4] = test system: Mus musculus; experiment: Suppressive blood schizonticidal antimalarial activity evaluated in the trophozoite-induced Plasmodium berghei infection in mice (Mus musculus) at a dose 10 mg/kg; format: functional
Method in brief: (§4)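 Run at the Rane Laboratory in mice infected with blood-induced P. berghei, five animals per group. Activity is the increase in mean survival time over untreated infected controls. A compound counts as active when treated-group MST is more than twice the control MST. Cures are mice surviving at 60 days postinfection.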

[5] = test system: Mus musculus; experiment: Suppressive blood schizonticidal antimalarial activity evaluated in the trophozoite-induced Plasmodium berghei infection in mice (Mus musculus) at a dose 5 mg/kg; format: functional; parameters: unit not given beside the values; method in brief: as §4
[6] = test system: Mus musculus; experiment: Suppressive blood schizonticidal antimalarial activity evaluated in the trophozoite-induced Plasmodium berghei infection in mice (Mus musculus) at a dose 80 mg/kg; format: functional; parameters: unit not given beside the values; method in brief: as §4
[7] = test system: Mus musculus; experiment: Suppressive blood schizonticidal antimalarial activity evaluated in the trophozoite-induced Plasmodium berghei infection in mice (Mus musculus) at a dose 320 mg/kg given as no. of toxic deaths; format: functional; method in brief: as §1
[8] = test system: Plasmodium cynomolgi; experiment: Cures in Plasmodium cynomolgi infected Rhesus monkeys (Macaca mulatta) on 0.1 mg/kg/day after 7 days; cured 0 of 1; format: functional
[9] = test system: Mus musculus; experiment: Suppressive blood schizonticidal antimalarial activity evaluated in the trophozoite-induced Plasmodium berghei infection in mice (Mus musculus) at a dose 2.5 mg/kg; format: functional; method in brief: as §4
[10] = test system: Plasmodium berghei; experiment: Blood schizonticidal antimalarial activity in the trophozoite-induced Plasmodium berghei infection in mice (Mus musculus) at 20 mg/kg; format: functional; parameters: unit not given beside the values; method in brief: as §4
[11] = test system: Plasmodium cynomolgi; experiment: Cures in Plasmodium cynomolgi infected Rhesus monkeys (Macaca mulatta) on 1 mg/kg/day after 7 days; cured 1 of 1; format: functional
[12] = test system: Plasmodium cynomolgi; experiment: Cures in Plasmodium cynomolgi infected Rhesus monkeys (Macaca mulatta) on 0.316 mg/kg/day after 7 days; cured 1 of 1; format: functional
[13] = test system: Plasmodium cynomolgi; experiment: Cures in Plasmodium cynomolgi infected Rhesus monkeys (Macaca mulatta) on 0.1 mg/kg/day after 7 days (x7); cured 0 of 2; format: functional
[14] = test system: Plasmodium cynomolgi; experiment: Cures in Plasmodium cynomolgi infected Rhesus monkeys (Macaca mulatta) on 0.316 mg/kg/day after 7 days; cured 0 of 2; format: functional
[15] = test system: Mus musculus; experiment: Suppressive blood schizonticidal antimalarial activity evaluated in the trophozoite-induced Plasmodium berghei infection in mice (Mus musculus) at a dose 80 mg/kg given as no. of cures; format: functional; method in brief: as §3
[16] = test system: Plasmodium berghei; experiment: Blood schizonticidal activity in trophozoite-induced Plasmodium berghei infected mice (Mus musculus) at 40 mg/kg; numbers cured; format: functional; method in brief: as §3
[17] = test system: Mus musculus; experiment: Suppressive blood schizonticidal antimalarial activity evaluated in the trophozoite-induced Plasmodium berghei infection in mice (Mus musculus) at a dose 160 mg/kg; format: functional; method in brief: as §4
[18] = test system: Plasmodium cynomolgi; experiment: Cures in Plasmodium cynomolgi infected Rhesus monkeys (Macaca mulatta) on 1 mg/kg/day after 7 days; cured 3 of 4; format: functional
[19] = test system: Mus musculus; experiment: Suppressive blood schizonticidal antimalarial activity evaluated in the trophozoite-induced Plasmodium berghei infection in mice (Mus musculus) at a dose 80 mg/kg given as no. of toxic deaths; format: functional; method in brief: as §1
[20] = test system: Mus musculus; experiment: as §2; format: functional; parameters: unit not given beside the values; method in brief: as §4
[21] = test system: Plasmodium cynomolgi; experiment: Radical curative antimalarial activity against Plasmodium cynomolgi in Rhesus monkeys (Macaca mulatta) at 1 mg/kg/day over 7 days; cured 1 of 2; format: functional
[22] = test system: Plasmodium cynomolgi; experiment: Cures in Plasmodium cynomolgi infected Rhesus monkeys (Macaca mulatta) on 0.5 mg/kg/day; format: functional
[23] = test system: Plasmodium cynomolgi; experiment: Cures in Plasmodium cynomolgi infected Rhesus monkeys (Macaca mulatta) on 0.125 mg/kg/day dose; format: functional
[24] = test system: Plasmodium cynomolgi; experiment: Cures in Plasmodium cynomolgi infected Rhesus monkeys (Macaca mulatta) on 0.25 mg/kg/day dose; format: functional
[25] = test system: Plasmodium cynomolgi; experiment: Cures in Plasmodium cynomolgi infected Rhesus monkeys (Macaca mulatta) on 0.316 mg/kg/day after 7 days; cured 0 of 3; format: functional
[26] = test system: Mus musculus; experiment: Suppressive blood schizonticidal antimalarial activity evaluated in the trophozoite-induced Plasmodium berghei infection in mice (Mus musculus) at a dose 160 mg/kg given as no. of cures; format: functional; method in brief: as §3
[27] = test system: Plasmodium cynomolgi; experiment: Cures in Plasmodium cynomolgi infected Rhesus monkeys (Macaca mulatta) on 1 mg/kg/day after 7 days; cured 2 of 2; format: functional
[28] = test system: Plasmodium cynomolgi; experiment: Cures in Plasmodium cynomolgi infected Rhesus monkeys (Macaca mulatta) on 0.1 mg/kg/day after 7 days; cured 1 of 2; format: functional
[29] = test system: Mus musculus; experiment: Suppressive blood schizonticidal antimalarial activity evaluated in the trophozoite-induced Plasmodium berghei infection in mice (Mus musculus) at a dose 10 mg/kg given as no. of cures; format: functional; method in brief: as §3
[30] = test system: Mus musculus; experiment: Suppressive blood schizonticidal antimalarial activity evaluated in the trophozoite-induced Plasmodium berghei infection in mice (Mus musculus) at a dose 5 mg/kg given as no. of cures; format: functional; method in brief: as §3
[31] = test system: Plasmodium cynomolgi; experiment: Cures in Plasmodium cynomolgi infected Rhesus monkeys (Macaca mulatta) on 0.1 mg/kg/day after 7 days; cured 3 of 4; format: functional
Method in brief: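 Radical curative test run by the SEATO Medical Research Laboratory, Bangkok, in rhesus monkeys with sporozoite-induced P. cynomolgi infection. Cures are recorded as the number cured out of the number treated.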

[32] = test system: Mus musculus; experiment: Suppressive blood schizonticidal antimalarial activity evaluated in the trophozoite-induced Plasmodium berghei infection in mice (Mus musculus) at a dose 2.5 mg/kg given as number of cures; format: functional; method in brief: as §3
[33] = test system: Mus musculus; experiment: Suppressive blood schizonticidal antimalarial activity evaluated in the trophozoite-induced Plasmodium berghei infection in mice (Mus musculus) at a dose 20 mg/kg given as no. of cures; format: functional; method in brief: as §3
[34] = test system: Plasmodium cynomolgi; experiment: Cures in Plasmodium cynomolgi infected Rhesus monkeys (Macaca mulatta) on 1 mg/kg/day after 7 days; cured 0 of 1; format: functional

| SMILES | Toxic deaths [1] | Toxic deaths [2] | Delta MST [4] | Delta MST [6] | Toxic deaths [7] | Delta MST [10] | Cures/no. of animals [13] | Cures [16] | Delta MST [20] | further results |
| --- | --- | --- | --- | --- | --- | --- | --- | --- | --- | --- |
| C=CCCOc1c(OC)cc(NC(C)CCCN)c2nccc(C)c12 (stereo unspecified) | 5 | 5 | 7.5 | 0 | 5 | 8.8 |  |  |  | Cures [3]: 1; Delta MST [5]: 8.1; Cures/no. of animals [8]: 0; Delta MST [9]: 7.5; Cures/no. of animals [11]: 1; Cures/no. of animals [12]: 1 |
| CCCCCCOc1c(OC)cc(NC(C)CCCN)c2ncc(C)cc12 (stereo unspecified) |  | 4 | 0.2 |  | 3 | 8.2 | 0 | 2 |  | Cures/no. of animals [14]: 0; Cures [15]: 1; Delta MST [17]: 7.6; Cures/no. of animals [18]: 3 |
| COc1cc(NC(C)CCCN)c2ncc(C)cc2c1 (stereo unspecified) | 2 | 5 |  |  | 5 | 5.7 | 0 |  | 7.5 | Toxic deaths [19]: 1; Cures/no. of animals [14]: 0; Cures/no. of animals [21]: 2 |
| COc1cc(NC(C)CCCN)c2nccc(C)c2c1OC (stereo unspecified) | 1 | 5 |  | 8.9 | 4 | 5.7 |  |  | 7.1 | Cures [22]: 1; Cures [23]: 11; Cures [24]: 3 |
| COc1cc(NC(C)CCCN)c2nccc(C)c2c1OCCCCCCCCOc1ccccc1 (stereo unspecified) |  | 1 | 0.6 | 4.4 | 2 | 3 |  |  | 9.4 | Cures/no. of animals [25]: 0; Cures [26]: 3; Cures/no. of animals [27]: 2; Cures/no. of animals [28]: 1 |
| CCCCCOc1c(OC)cc(NC(C)CCCN)c2nccc(C)c12 (stereo unspecified) | 4 | 5 |  |  | 5 |  |  | 1 |  | Cures [29]: 5; Toxic deaths [19]: 2; Cures [30]: 5; Cures/no. of animals [27]: 2; Cures/no. of animals [31]: 3; Cures [32]: 2; Cures [33]: 4 |
| CCCCCCOc1c(OC)cc(NC(C)CCCN)c2nc(C)ccc12 (stereo unspecified) |  | 3 | 2.7 | 11.4 | 3 | 6 | 0 | 1 |  | Cures [26]: 3; Cures/no. of animals [12]: 1; Cures/no. of animals [34]: 0 |
